Activity calls are given as the source filed them. The rule behind the calls is not given here.
The compounds below were run on Bacillus subtilis (assay: Antibacterial activity against Bacillus subtilis).
Type: functional, organism-based
For `CC[C@@]1(O)C[C@H](O[C@H]2C[C@H](OC(C)=O)[C@H](OC(C)=O)CO2)c2c(O)c3c(c(O)c2[C@H]1C(=O)OC)C(=O)c1cccc(O)c1C3=O`, the Activity was “Active”.

Each compound was assayed on P388 (assay: Antitumor activity against mouse P388 cells allografted in CDF mouse assessed as tumor growth inhibition at 64 mg/kg/day relative to control).
Type: functional
Outline: (§1)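 P388 lymphatic leukemia carried in CDF mice, with compound given as a daily dose in mg/kg/day. Activity was read out as T/C, treated versus control. Route, vehicle and schedule length are not given.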
`CC[C@@]1(O)C[C@H](O[C@H]2C[C@H](OC(C)=O)[C@H](OC(C)=O)CO2)c2c(O)c3c(c(O)c2[C@H]1C(=O)OC)C(=O)c1cccc(O)c1C3=O` was tested, and the T/C was 125%.

The compounds below were run on P388 (assay: Antitumor activity against mouse P388 cells allografted in CDF mouse assessed as tumor growth inhibition at 32 to 128 mg/kg/day relative to control).
Type: functional
Outline: as §1
`CC[C@@]1(O)C[C@H](O[C@H]2C[C@H](OC(C)=O)[C@H](OC(C)=O)CO2)c2c(O)c3c(c(O)c2[C@H]1C(=O)OC)C(=O)c1cccc(O)c1C3=O` was tested, and the T/C was 110%.

The compounds below were run on P388 (assay: Antitumor activity against mouse P388 cells allografted in CDF mouse assessed as tumor growth inhibition at 13 mg/kg/day relative to control).
Type: functional
Outline: as §1
Compound `CC[C@@]1(O)C[C@H](O[C@H]2C[C@H](O)[C@H](O)CO2)c2c(O)c3c(c(O)c2[C@H]1C(=O)OC)C(=O)c1cccc(O)c1C3=O` has a T/C of 115%.

Each compound was assayed on P388 (assay: Antitumor activity against mouse P388 cells allografted in CDF mouse assessed as tumor growth inhibition at 18 mg/kg/day relative to control).
Type: functional
Outline: as §1
With `CC[C@@]1(O)C[C@H](O[C@H]2C[C@H](O)[C@H](O)[C@H](C)O2)c2c(O)c3c(c(O)c2[C@H]1C(=O)OC)C(=O)c1cccc(O)c1C3=O` the T/C was 109%.

These compounds were tested on Enterobacteria phage lambda (assay: Induction of lambda phage production in streptomycin-dependent lysogenic Escherichia coli W1709(lambda) assessed as ratio of plaques in treated culture to control).
Type: functional
For `CC[C@@]1(O)C[C@H](O[C@@H]2OC[C@H](OC(C)=O)[C@@H](OC(C)=O)[C@H]2OC(C)=O)c2c(O)c3c(c(O)c2[C@H]1C(=O)OC)C(=O)c1cccc(O)c1C3=O`, the Activity was “inactive”. With `CC[C@@]1(O)C[C@H](O[C@@H]2O[C@H](CO)[C@@H](O)[C@H]2O)c2c(O)c3c(c(O)c2[C@H]1C(=O)OC)C(=O)c1cccc(O)c1C3=O` the Activity was “inactive”. In the case of `CC[C@@]1(O)C[C@H](O[C@@H]2OC[C@@H](OC(C)=O)[C@H](OC(C)=O)[C@H]2OC(C)=O)c2c(O)c3c(c(O)c2[C@H]1C(=O)OC)C(=O)c1cccc(O)c1C3=O`, the Activity is reported as “inactive”. With `CC[C@@]1(O)C[C@H](O[C@H]2C[C@H](OC(C)=O)[C@H](OC(C)=O)[C@H](C)O2)c2c(O)c3c(c(O)c2[C@H]1C(=O)OC)C(=O)c1cccc(O)c1C3=O` the Activity was “inactive”. In the case of `CC[C@@]1(O)C[C@H](O[C@@H]2O[C@H](CO)[C@H](O)[C@H]2O)c2c(O)c3c(c(O)c2[C@H]1C(=O)OC)C(=O)c1cccc(O)c1C3=O`, the Activity is reported as “inactive”. `CC[C@@]1(O)C[C@H](O[C@@H]2O[C@@H](C)[C@H](OC(C)=O)[C@@H](OC(C)=O)[C@H]2OC(C)=O)c2c(O)c3c(c(O)c2[C@H]1C(=O)OC)C(=O)c1cccc(O)c1C3=O` was tested, and the Activity was “inactive”. In the case of `CC[C@@]1(O)C[C@H](O[C@@H]2OC[C@H](O)[C@H](O)[C@H]2O)c2c(O)c3c(c(O)c2[C@H]1C(=O)OC)C(=O)c1cccc(O)c1C3=O`, the Activity is reported as “inactive”. In the case of `CC[C@@]1(O)C[C@H](O[C@H]2C[C@H](O)[C@H](O)CO2)c2c(O)c3c(c(O)c2[C@H]1C(=O)OC)C(=O)c1cccc(O)c1C3=O`, the Activity is reported as “inactive”. `CC[C@@]1(O)C[C@H](O[C@@H]2O[C@@H](C)[C@@H](O)[C@@H](O)[C@@H]2O)c2c(O)c3c(c(O)c2[C@H]1C(=O)OC)C(=O)c1cccc(O)c1C3=O` was tested, and the Activity was “inactive”. `CC[C@@]1(O)C[C@H](O[C@@H]2O[C@@H](C)[C@@H](OC(C)=O)[C@@H](OC(C)=O)[C@@H]2OC(C)=O)c2c(O)c3c(c(O)c2[C@H]1C(=O)OC)C(=O)c1cccc(O)c1C3=O` was tested, and the Activity was “inactive”. `CC[C@@]1(O)C[C@H](O[C@@H]2O[C@@H](COC(=O)c3ccccc3)[C@@H](OC(=O)c3ccccc3)[C@H]2OC(=O)c2ccccc2)c2c(O)c3c(c(O)c2[C@H]1C(=O)OC)C(=O)c1cccc(O)c1C3=O` was tested, and the Activity was “inactive”. With `CC[C@@]1(O)C[C@H](O[C@@H]2OC[C@@H](OC(C)=O)[C@@H](OC(C)=O)[C@H]2OC(C)=O)c2c(O)c3c(c(O)c2[C@H]1C(=O)OC)C(=O)c1cccc(O)c1C3=O` the Activity was “inactive”. In the case of `CC[C@@]1(O)C[C@H](O[C@@H]2O[C@H](COC(=O)c3ccc([N+](=O)[O-])cc3)[C@H](OC(=O)c3ccc([N+](=O)[O-])cc3)[C@H]2OC(=O)c2ccc([N+](=O)[O-])cc2)c2c(O)c3c(c(O)c2[C@H]1C(=O)OC)C(=O)c1cccc(O)c1C3=O`, the Activity is reported as “inactive”. With `CC[C@@]1(O)C[C@H](O[C@@H]2O[C@@H](CO)[C@@H](O)[C@H]2O)c2c(O)c3c(c(O)c2[C@H]1C(=O)OC)C(=O)c1cccc(O)c1C3=O` the Activity was “inactive”. In the case of `CC[C@@]1(O)C[C@H](O[C@H]2C[C@H](OC(=O)c3ccc([N+](=O)[O-])cc3)[C@@H](COC(=O)c3ccc([N+](=O)[O-])cc3)O2)c2c(O)c3c(c(O)c2[C@H]1C(=O)OC)C(=O)c1cccc(O)c1C3=O`, the Activity is reported as “inactive”. `CC[C@@]1(O)C[C@H](O[C@H]2C[C@H](O)[C@H](O)[C@H](C)O2)c2c(O)c3c(c(O)c2[C@H]1C(=O)OC)C(=O)c1cccc(O)c1C3=O` was tested, and the Activity was “inactive”. For `CC[C@@]1(O)C[C@H](O[C@@H]2O[C@H](COCc3ccccc3)[C@@H](OCc3ccccc3)[C@@H]2OCc2ccccc2)c2c(O)c3c(c(O)c2[C@H]1C(=O)OC)C(=O)c1cccc(O)c1C3=O`, the Activity was “inactive”. With `CC[C@@]1(O)C[C@H](O[C@@H]2OC[C@H](OC(C)=O)[C@H](OC(C)=O)[C@H]2OC(C)=O)c2c(O)c3c(c(O)c2[C@H]1C(=O)OC)C(=O)c1cccc(O)c1C3=O` the Activity was “inactive”. `CC[C@@]1(O)C[C@H](O[C@@H]2OC[C@@H](OC(C)=O)[C@@H](OC(C)=O)[C@@H]2OC(C)=O)c2c(O)c3c(c(O)c2[C@H]1C(=O)OC)C(=O)c1cccc(O)c1C3=O` was tested, and the Activity was “inactive”. For `CC[C@@]1(O)C[C@H](O[C@H]2C[C@H](O)[C@@H](CO)O2)c2c(O)c3c(c(O)c2[C@H]1C(=O)OC)C(=O)c1cccc(O)c1C3=O`, the Activity was “inactive”. With `CC[C@@]1(O)C[C@H](O[C@@H]2O[C@H](CO)[C@@H](O)[C@H](O)[C@H]2O)c2c(O)c3c(c(O)c2[C@H]1C(=O)OC)C(=O)c1cccc(O)c1C3=O` the Activity was “inactive”. In the case of `CC[C@@]1(O)C[C@H](O[C@H]2C[C@H](OC(C)=O)[C@H](OC(C)=O)CO2)c2c(O)c3c(c(O)c2[C@H]1C(=O)OC)C(=O)c1cccc(O)c1C3=O`, the Activity is reported as “inactive”. With `CC[C@@]1(O)C[C@H](O[C@H]2C[C@H](OC(C)=O)[C@@H](OC(C)=O)[C@H](C)O2)c2c(O)c3c(c(O)c2[C@H]1C(=O)OC)C(=O)c1cccc(O)c1C3=O` the Activity was “inactive”. In the case of `CC[C@@]1(O)C[C@H](O[C@@H]2O[C@H](COC(C)=O)[C@@H](OC(C)=O)[C@H](OC(C)=O)[C@H]2OC(C)=O)c2c(O)c3c(c(O)c2[C@H]1C(=O)OC)C(=O)c1cccc(O)c1C3=O`, the Activity is reported as “inactive”. For `CC[C@@]1(O)C[C@H](O[C@H]2C[C@H](O)[C@@H](O)[C@H](C)O2)c2c(O)c3c(c(O)c2[C@H]1C(=O)OC)C(=O)c1cccc(O)c1C3=O`, the Activity was “inactive”. `CC[C@@]1(O)C[C@H](O[C@@H]2O[C@H](COC(=O)c3ccccc3)[C@@H](OC(=O)c3ccccc3)[C@H]2OC(=O)c2ccccc2)c2c(O)c3c(c(O)c2[C@H]1C(=O)OC)C(=O)c1cccc(O)c1C3=O` was tested, and the Activity was “inactive”.

From ChEMBL document CHEMBL3244092, “Synthesis of episilon-rhodomycinone glycosides” (1977)
